Reference: ChEMBL document CHEMBL1821590, “Novel dihydropyrimidines and its pyrazole derivatives: synthesis and pharmacological screening” (Eur J Med Chem, 2011)
In brackets after ≈: the same amount, converted by molar mass.

What was measured:
Format in all cases: functional
[1] = Antiinflammatory activity assessed as inhibition of albumin denaturation at 100 ug/ml by UV-visible spectrophotometry
How it was run: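 Compounds dissolved in minimal DMF, diluted in PBS pH 7.4 (final DMF <2.5%). 1 mL test solution (100 µg/mL) plus 1 mL 1% albumin in PBS, 15 min at 27 ± 1 °C, then heated 10 min at 60 ± 1 °C. After cooling, turbidity read at 660 nm. % inhibition = [(Vt/Vc) − 1] × 100 against a no-drug control. Triplicate, averaged. Diclofenac standard.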

Candida albicans [2] = experiment: Antimicrobial activity against Candida albicans at 50 ug/ml by paper disc method; details: read-out: IZ
How it was run: (§1)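 Paper disc method against A. niger and C. albicans, with compounds at 25, 50 and 100 µg/mL. Amphotericin-B as standard.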

Aspergillus niger [3] = experiment: Antimicrobial activity against Aspergillus niger at 100 ug/ml by paper disc method; details: read-out: IZ; how it was run: as §1
[4] = Antioxidant activity assessed as hydrogen peroxide scavenging activity after 10 mins
How it was run: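 H2O2 (20 mM) in PBS pH 7.4. 1 mL of sample or ascorbic acid in methanol (12.5–100 µg/mL) added to 2 mL H2O2 solution. A230 read after 10 min. % inhibition = [1 − (Vt/Vc)] × 100. Triplicate, averaged. IC50 derived from % inhibition across concentrations.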

[5] = Antioxidant activity assessed as nitric oxide radical scavenging activity after 150 mins
How it was run: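 10 mM sodium nitroprusside (4 mL), PBS pH 7.4 (1 mL) and sample or ascorbic acid in DMSO (1 mL, 12.5–100 µg/mL), incubated 150 min at 25 °C. Nitrite detected with sulphanilic acid (5 min) then naphthylethylenediamine (30 min, diffused light). Read at […]. Triplicate. % inhibition = [1 − (Vt/Vc)] × 100. IC50 derived from it.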

Candida albicans [6] = experiment: Antimicrobial activity against Candida albicans at 25 ug/ml by paper disc method; details: read-out: IZ; how it was run: as §1
Bacillus subtilis [7] = experiment: Antimicrobial activity against Bacillus subtilis at 100 ug/ml by agar plate diffusion technique; details: read-out: IZ
How it was run: (§2)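 Agar plate diffusion against E. coli, P. aeruginosa, S. aureus and B. subtilis, with compounds at 25, 50 and 100 µg/mL. Streptomycin as standard.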

Metaphire posthuma [8] = experiment: Anthelmintic activity against Pheretima posthuma assessed as time taken for parasite death at 0.5% w/v
How it was run: (§3)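 Earthworms (Pheretima posthuma, spelled Perituma posthuma in text) exposed to test compounds at 0.1, 0.2 and 0.5% w/v. Albendazole served as standard, with an untreated control. Paralysis was recorded as the time until worms became motionless, then time to death was recorded, in minutes. Each value is the mean of three determinations with S.D.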

Aspergillus niger [9] = experiment: Antimicrobial activity against Aspergillus niger at 25 ug/ml by paper disc method; details: read-out: IZ; how it was run: as §1
Pseudomonas aeruginosa [10] = experiment: Antimicrobial activity against Pseudomonas aeruginosa at 50 ug/ml by agar plate diffusion technique; details: read-out: IZ; how it was run: as §2
Candida albicans [11] = experiment: Antimicrobial activity against Candida albicans at 100 ug/ml by paper disc method; details: read-out: IZ; how it was run: as §1
[12] = Antioxidant activity assessed as inhibition of lipid peroxidation using egg lecithin liposomes incubated for 1 hr
How it was run: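 Egg lecithin (3 mg/mL, phosphate buffer pH 7.4) sonicated 10 min to form liposomes. Sample or ascorbic acid (12.5–100 µg/mL) added. Peroxidation induced with FeCl3 and L-ascorbic acid, 1 h at 37 °C. Stopped with HCl/TCA/TBA/BHA, boiled 15 min, centrifuged, supernatant read at 532 nm. Triplicate. % inhibition vs control. IC50 derived.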

Metaphire posthuma [13] = experiment: Anthelmintic activity against Pheretima posthuma assessed as time taken for parasite death at 0.2% w/v; how it was run: as §3
Aspergillus niger [14] = experiment: Antimicrobial activity against Aspergillus niger at 50 ug/ml by paper disc method; details: read-out: IZ; how it was run: as §1
Metaphire posthuma [15] = experiment: Anthelmintic activity against Pheretima posthuma assessed as time taken for complete parasite paralysis at 0.1% w/v
How it was run: (§4)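 Earthworms (Pheretima posthuma) exposed to test solutions at 0.1, 0.2 and 0.5% w/v; time in minutes to complete paralysis (worms motionless) recorded. Albendazole as standard. Mean of three determinations ± S.D.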

Metaphire posthuma [16] = experiment: Anthelmintic activity against Pheretima posthuma assessed as time taken for complete parasite paralysis at 0.5% w/v; how it was run: as §4
Pseudomonas aeruginosa [17] = experiment: Antimicrobial activity against Pseudomonas aeruginosa at 25 ug/ml by agar plate diffusion technique; details: read-out: IZ; how it was run: as §2
Metaphire posthuma [18] = experiment: Anthelmintic activity against Pheretima posthuma assessed as time taken for complete parasite paralysis at 0.2% w/v; how it was run: as §4
Metaphire posthuma [19] = experiment: Anthelmintic activity against Pheretima posthuma assessed as time taken for parasite death at 0.1% w/v; how it was run: as §3
Bacillus subtilis [20] = experiment: Antimicrobial activity against Bacillus subtilis at 25 ug/ml by agar plate diffusion technique; details: read-out: IZ; how it was run: as §2
Bacillus subtilis [21] = experiment: Antimicrobial activity against Bacillus subtilis at 50 ug/ml by agar plate diffusion technique; details: read-out: IZ; how it was run: as §2
Pseudomonas aeruginosa [22] = experiment: Antimicrobial activity against Pseudomonas aeruginosa at 100 ug/ml by agar plate diffusion technique; details: read-out: IZ; how it was run: as §2
[23] = Antioxidant activity assessed as potassium ferricyanide ion reducing power after 20 mins
How it was run: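 Oyaizu method. Samples or ascorbic acid in DMF (12.5–100 µg/mL) mixed with 0.2 M phosphate buffer pH 6.6 and 1% potassium ferricyanide, 20 min at 50 °C. 10% TCA added, centrifuged. Supernatant mixed with water and 0.1% FeCl3, read at 700 nm. % = [(Vt/Vc) − 1] × 100. IC50 derived.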

Escherichia coli [24] = experiment: Antimicrobial activity against Escherichia coli at 100 ug/ml by agar plate diffusion technique; details: read-out: IZ; how it was run: as §2
Escherichia coli [25] = experiment: Antimicrobial activity against Escherichia coli at 25 ug/ml by agar plate diffusion technique; details: read-out: IZ; how it was run: as §2
Escherichia coli [26] = experiment: Antimicrobial activity against Escherichia coli at 50 ug/ml by agar plate diffusion technique; details: read-out: IZ; how it was run: as §2

Row | SMILES | inhibition [1] [%] | zone of inhibition at 50 µg/mL (Candida albicans [2]) [mm] | zone of inhibition at 100 µg/mL (Aspergillus niger [3]) [mm] | IC50 [4] [mg/L] | IC50 [5] [mg/L] | zone of inhibition at 25 µg/mL (Candida albicans [6]) [mm] | zone of inhibition at 100 µg/mL (Bacillus subtilis [7]) [mm] | Time (Metaphire posthuma [8]) [min] | zone of inhibition at 25 µg/mL (Aspergillus niger [9]) [mm] | zone of inhibition at 50 µg/mL (Pseudomonas aeruginosa [10]) [mm] | zone of inhibition at 100 µg/mL (Candida albicans [11]) [mm] | IC50 [12] [mg/L] | Time (Metaphire posthuma [13]) [min] | zone of inhibition at 50 µg/mL (Aspergillus niger [14]) [mm] | Time (Metaphire posthuma [15]) [min] | Time (Metaphire posthuma [16]) [min] | zone of inhibition at 25 µg/mL (Pseudomonas aeruginosa [17]) [mm] | Time (Metaphire posthuma [18]) [min] | Time (Metaphire posthuma [19]) [min] | zone of inhibition at 25 µg/mL (Bacillus subtilis [20]) [mm] | other results
1 | O=C(O)Cc1ccccc1Nc1c(Cl)cccc1Cl | 83.3 | – | – | – | – | – | – | – | – | – | – | – | – | – | – | – | – | – | – | – | –
2 | COc1cccc(-c2nc(SC)n(C)c(=O)c2C#N)c1OC | 38.2 | 13 | 19.7 | 43 (≈ 135 µM) | 67 (≈ 211 µM) | 10.5 | 20.3 | 56.08 | 9.25 | 8.25 | 19.5 | 48 (≈ 151 µM) | 60.44 | 12 | 75.54 | 41.47 | 5.86 | 57.18 | 83.02 | 10.4 | zone of inhibition at 50 µg/mL (Bacillus subtilis [21]): 14.4 mm; zone of inhibition at 100 µg/mL (Pseudomonas aeruginosa [22]): 9.93 mm; IC50 [23]: 54 mg/L (≈ 170 µM)
3 | COc1ccc(-c2nc(NN)n(C)c(=O)c2C#N)cc1 | 20.6 | 10.7 | 17 | 32 (≈ 118 µM) | 56 (≈ 206 µM) | 8.14 | 13.6 | 57.45 | 8.32 | 6.96 | 15.8 | 39 (≈ 144 µM) | 60.22 | 10 | 47.23 | 42.6 | 5 | 45.23 | 62.32 | 9.26 | zone of inhibition at 100 µg/mL (Escherichia coli [24]): 7.49 mm; zone of inhibition at 50 µg/mL (Bacillus subtilis [21]): 10.3 mm; zone of inhibition at 100 µg/mL (Pseudomonas aeruginosa [22]): 7.21 mm; zone of inhibition at 25 µg/mL (Escherichia coli [25]): 6.28 mm; zone of inhibition at 50 µg/mL (Escherichia coli [26]): 7.71 mm; IC50 [23]: 41 mg/L (≈ 151 µM)
4 | CCCSc1ccc2[nH]c(NC(=O)OC)nc2c1 [ALBENDAZOLE] | – | – | – | – | – | – | – | 53.34 | – | – | – | – | 55.25 | – | 50.38 | 30.57 | – | 35.58 | 60.36 | – | –
5 | CN(C)c1ccc(-c2nc(NN)n(C)c(=O)c2C#N)cc1 | 12.6 | 9 | 15.8 | 66 (≈ 232 µM) | 69 (≈ 243 µM) | 9.14 | 14.5 | 43.34 | 7.14 | 6.27 | 15.3 | 63 (≈ 222 µM) | 46.44 | 9.48 | 28.25 | 25.64 | 5.78 | 26.35 | 54.22 | 8.1 | zone of inhibition at 100 µg/mL (Escherichia coli [24]): 8.28 mm; zone of inhibition at 50 µg/mL (Bacillus subtilis [21]): 10.5 mm; zone of inhibition at 100 µg/mL (Pseudomonas aeruginosa [22]): 8.83 mm; zone of inhibition at 25 µg/mL (Escherichia coli [25]): 5.74 mm; zone of inhibition at 50 µg/mL (Escherichia coli [26]): 7.82 mm; IC50 [23]: 81 mg/L (≈ 285 µM)
